In ChEMBL document CHEMBL1153602, “Photochemical electrocyclisation of 3-vinylindoles to pyrido[2,3-a]-, pyrido[4,3-a]- and thieno[2,3-a]-carbazoles: design, synthesis, DNA binding and antitumor cell cytotoxicity” (2009):
Active and inactive are the calls of the source. The calls are words filed in the database; no cut-off is given here.

Legend:
[1] = test system: Calf thymus DNA; assay: Binding affinity to calf thymus DNA assessed as change in melting temperature at a compound to DNA molar ratio of 0.5 by UV-vis spectroscopy; format: nucleic-acid assay; conditions: Bos taurus
Summary of the method: (§1)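 UV absorbance of DNA at 260 nm recorded every minute from 20 to 100 °C, ramping 1 °C/min in a thermostated quartz cell. Tm is taken as the midpoint of the hyperchromic transition. ΔTm = Tm(DNA+drug) − Tm(DNA alone). Calf-thymus DNA or poly(dAdT)2 was used at DNA/drug ratios from 0.1 to 1.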

[2] = biological target: T1, DNA topoisomerase 1 (Homo sapiens) (UniProt P11387); assay: Inhibition of human topoisomerase 1-mediated DNA relaxation assessed as lack of nicking form by agarose gel electrophoresis
T1 sequence (whole entry): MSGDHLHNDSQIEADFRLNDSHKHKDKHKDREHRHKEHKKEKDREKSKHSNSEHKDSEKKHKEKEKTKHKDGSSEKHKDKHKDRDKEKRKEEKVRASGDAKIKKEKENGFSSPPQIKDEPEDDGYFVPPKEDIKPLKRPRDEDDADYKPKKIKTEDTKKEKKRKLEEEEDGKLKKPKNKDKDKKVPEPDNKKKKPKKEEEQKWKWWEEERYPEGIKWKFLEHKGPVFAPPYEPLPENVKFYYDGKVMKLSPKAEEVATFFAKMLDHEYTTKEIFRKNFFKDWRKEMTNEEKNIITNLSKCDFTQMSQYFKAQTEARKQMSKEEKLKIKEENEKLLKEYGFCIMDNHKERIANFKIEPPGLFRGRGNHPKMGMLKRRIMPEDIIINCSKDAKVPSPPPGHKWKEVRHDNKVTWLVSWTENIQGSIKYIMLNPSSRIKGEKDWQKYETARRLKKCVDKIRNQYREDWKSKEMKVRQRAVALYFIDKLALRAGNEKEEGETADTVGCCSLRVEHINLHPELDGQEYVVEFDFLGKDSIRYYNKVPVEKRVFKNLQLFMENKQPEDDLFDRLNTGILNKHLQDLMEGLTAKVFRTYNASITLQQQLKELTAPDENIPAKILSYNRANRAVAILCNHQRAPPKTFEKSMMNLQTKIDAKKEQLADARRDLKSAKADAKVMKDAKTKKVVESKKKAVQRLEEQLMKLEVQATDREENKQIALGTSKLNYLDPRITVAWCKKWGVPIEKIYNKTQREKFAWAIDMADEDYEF
Summary of the method: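 Supercoiled pUC19 (130 ng) was pre-incubated with compound at graded concentrations, or 20 or 50 µM in the cleavage assay. Human topoisomerase I (4 units) was then added for 45 min at 37 °C in 50 mM Tris pH 7.8, 50 mM KCl, 10 mM MgCl2, 1 mM DTT, 1 mM EDTA, 1 mM ATP. Camptothecin (20 µM) served as control. Samples ran on 1% agarose for 2 h at 120 V in TBE, with ethidium bromide either post-stained (relaxation) or included in the gel (cleavage).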

[3] = test system: UO-31; assay: Growth inhibition of human UO31 cells after 48 hrs by sulforhodamine B protein assay; format: functional; conditions: UO-31, 48 h
Summary of the method: (§2)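 NCI 60-cell-line screen. Dose–response used at least five concentrations in 10-fold dilutions with 48 h continuous drug exposure. Growth was estimated by sulforhodamine B protein staining. GI50 is the molar concentration giving 50% growth inhibition versus control.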

[4] = test system: SW-620; assay: Growth inhibition of human SW620 cells after 48 hrs by sulforhodamine B protein assay; format: functional; conditions: SW-620, 48 h; summary of the method: as §2
[5] = test system: Nucleic Acid; assay: Binding affinity to poly(dA).poly(dT) duplex DNA assessed as change in thermal melting temperature at compound to DNA ratio of 0.5 by UV-vis spectroscopy; format: nucleic-acid assay
[6] = test system: HT-29; assay: Cell cycle arrest in human HT-29 cells assessed as accumulation at G2/M phase at 25 uM after 24 hrs using PI staining by flow cytometry; format: functional, cell-based
Summary of the method: (§3)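 HT-29 cells, 3×10^5 per sample in exponential growth, were exposed to graded drug concentrations for 24 h. Cells were then trypsinised, fixed in 70% ethanol and stained 30 min in the dark with propidium iodide (50 µg/ml) plus RNase (100 µg/ml). DNA content was measured by flow cytometry, quantifying cell-cycle phases and the sub-G1 fraction.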

[7] = test system: SK-MEL-5; assay: Growth inhibition of human SK-MEL-5 cells after 48 hrs by sulforhodamine B protein assay; format: functional; conditions: SK-MEL-5, 48 h; summary of the method: as §2
[8] = test system: Calf thymus DNA; assay: Binding affinity to calf thymus DNA assessed as change in melting temperature at a compound to DNA molar ratio of 0.1 by UV-vis spectroscopy; format: nucleic-acid assay; conditions: Bos taurus; summary of the method: as §1
[9] = test system: Nucleic Acid; assay: Binding affinity to poly(dA).poly(dT) duplex DNA assessed as change in thermal melting temperature at compound to DNA ratio of 0.25 by UV-vis spectroscopy; format: nucleic-acid assay
[10] = test system: HT-29; assay: Cell cycle arrest in human HT-29 cells at 25 uM after 24 hrs using PI staining by flow cytometry
[11] = biological target: DNA topoisomerase 2-alpha (Homo sapiens) (UniProt P11388); assay: Inhibition of human topoisomerase 2-mediated DNA relaxation assessed as double stranded break form by agarose gel electrophoresis
DNA topoisomerase 2-alpha (Homo sapiens), sequence (P11388 whole entry): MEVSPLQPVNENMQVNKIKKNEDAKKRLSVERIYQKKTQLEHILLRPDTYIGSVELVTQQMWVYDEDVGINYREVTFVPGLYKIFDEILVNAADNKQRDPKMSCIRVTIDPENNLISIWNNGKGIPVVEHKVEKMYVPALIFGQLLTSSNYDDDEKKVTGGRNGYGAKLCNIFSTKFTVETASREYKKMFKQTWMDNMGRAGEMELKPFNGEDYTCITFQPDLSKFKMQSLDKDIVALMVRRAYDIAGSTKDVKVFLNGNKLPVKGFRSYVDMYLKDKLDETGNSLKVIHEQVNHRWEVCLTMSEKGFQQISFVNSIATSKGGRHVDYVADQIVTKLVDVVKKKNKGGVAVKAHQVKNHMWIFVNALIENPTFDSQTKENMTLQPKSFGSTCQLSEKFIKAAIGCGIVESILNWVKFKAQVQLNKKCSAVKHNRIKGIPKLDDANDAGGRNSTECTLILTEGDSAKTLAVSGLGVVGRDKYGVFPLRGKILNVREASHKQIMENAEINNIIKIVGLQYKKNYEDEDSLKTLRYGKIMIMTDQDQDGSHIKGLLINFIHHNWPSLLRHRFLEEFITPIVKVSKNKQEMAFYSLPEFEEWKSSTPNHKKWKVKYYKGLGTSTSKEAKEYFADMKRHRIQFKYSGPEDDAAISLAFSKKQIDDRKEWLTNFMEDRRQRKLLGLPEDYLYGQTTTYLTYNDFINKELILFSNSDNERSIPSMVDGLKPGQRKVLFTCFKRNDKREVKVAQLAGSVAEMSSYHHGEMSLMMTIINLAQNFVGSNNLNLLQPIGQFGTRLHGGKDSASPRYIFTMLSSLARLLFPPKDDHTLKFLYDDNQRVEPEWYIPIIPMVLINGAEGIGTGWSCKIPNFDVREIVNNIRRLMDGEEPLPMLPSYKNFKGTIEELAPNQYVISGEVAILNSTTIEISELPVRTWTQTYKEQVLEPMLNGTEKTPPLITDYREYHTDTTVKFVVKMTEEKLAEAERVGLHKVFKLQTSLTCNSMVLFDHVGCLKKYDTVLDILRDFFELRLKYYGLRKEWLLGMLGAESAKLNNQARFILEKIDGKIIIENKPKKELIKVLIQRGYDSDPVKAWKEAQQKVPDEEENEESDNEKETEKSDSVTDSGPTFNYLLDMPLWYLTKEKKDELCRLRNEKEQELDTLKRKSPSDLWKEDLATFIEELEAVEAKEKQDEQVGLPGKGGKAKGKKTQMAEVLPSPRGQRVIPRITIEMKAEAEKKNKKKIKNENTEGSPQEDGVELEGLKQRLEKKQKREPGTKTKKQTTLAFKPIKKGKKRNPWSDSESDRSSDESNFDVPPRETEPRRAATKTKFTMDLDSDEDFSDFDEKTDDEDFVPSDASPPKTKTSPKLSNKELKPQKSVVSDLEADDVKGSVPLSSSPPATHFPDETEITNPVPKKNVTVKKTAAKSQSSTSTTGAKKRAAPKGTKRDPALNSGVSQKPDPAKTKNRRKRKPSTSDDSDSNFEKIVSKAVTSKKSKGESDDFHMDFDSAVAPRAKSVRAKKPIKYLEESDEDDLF
Summary of the method: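 Supercoiled pUC19 (130 ng) with compound at 20 or 50 µM, or etoposide as control, was incubated with human topoisomerase II (4 units) for 45 min at 37 °C in cleavage buffer. The reaction was stopped with 0.25% SDS plus proteinase K for 30 min at 50 °C. DNA forms were separated on 1% agarose containing ethidium bromide in TBE.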

[12] = test system: Nucleic Acid; assay: Binding affinity to pBS 117bp DNA by DnaseI footprinting assay; format: nucleic-acid assay
Summary of the method: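 Ligand and fragment were pre-incubated 15 min at 37 °C, then digested with DNase I at 0.001 unit/ml in 20 mM NaCl, 2 mM MgCl2, 2 mM MnCl2, pH 7.3. Products were resolved on a denaturing 8% polyacrylamide/8 M urea gel, with a G-track marker.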

[13] = test system: HT-29; assay: Growth inhibition of human HT-29 cells after 48 hrs by sulforhodamine B protein assay; format: functional; conditions: HT-29, 48 h; summary of the method: as §2
[14] = test system: Nucleic Acid; assay: Binding affinity to poly(dA).poly(dT) duplex DNA assessed as change in thermal melting temperature at compound to DNA ratio of 1 by UV-vis spectroscopy; format: nucleic-acid assay
[15] = test system: HT-29; assay: Cell cycle arrest in human HT-29 cells assessed as accumulation at S phase at 10 uM after 24 hrs using PI staining by flow cytometry; format: functional; summary of the method: as §3
[16] = test system: Nucleic Acid; assay: Binding affinity to poly(dA).poly(dT) duplex DNA assessed as change in thermal melting temperature at compound to DNA ratio of 0.1 by UV-vis spectroscopy; format: nucleic-acid assay
[17] = test system: HT-29; assay: Growth inhibition of human HT-29 cells by MTS assay; format: functional
Summary of the method: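 HT-29 cells, 3×10^3 per well, were seeded 24 h before treatment with compound at 1 nM–100 µM, run as 3 series of duplicate or triplicate points. After 72 h at 37 °C, MTS tetrazolium was added for 2 h and absorbance read at 492 nm. GC50 is the concentration halving cell number versus untreated control wells.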

[18] = test system: Calf thymus DNA; assay: Binding affinity to calf thymus DNA assessed as change in melting temperature at a compound to DNA molar ratio of 0.25 by UV-vis spectroscopy; format: nucleic-acid assay; conditions: Bos taurus; summary of the method: as §1
[19] = test system: Calf thymus DNA; assay: Binding affinity to calf thymus DNA assessed as change in melting temperature at a compound to DNA molar ratio of 1 by UV-vis spectroscopy; format: nucleic-acid assay; conditions: Bos taurus; summary of the method: as §1
[20] = test system: Calf thymus DNA; assay: Binding affinity to calf thymus DNA assessed as positive dichroic signal at phosphate/drug ratio of 1.2 by circular dichroism spectra; format: nucleic-acid assay; conditions: Bos taurus
Summary of the method: (§4)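 Circular dichroism of drug at […] in 1 ml of 1 mM sodium cacodylate, pH 7.0, with or without CT-DNA at 10–200 µM. Phosphate/compound ratio ran from 0.4 to 8. The induced CD signal in the ligand absorption region was recorded.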

[21] = test system: HT-29; assay: Cell cycle arrest in human HT-29 cells assessed as accumulation at G2/M phase after 24 hrs using PI staining by flow cytometry; format: functional, cell-based; summary of the method: as §3
[22] = test system: Calf thymus DNA; assay: Binding affinity to calf thymus DNA assessed as quenching constant up 80 uM by fluorescence spectroscopy; format: nucleic-acid assay; conditions: Bos taurus
Summary of the method: (§5)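 Drug at a fixed 20 µM in 1 ml BPE buffer in a 10 mm quartz cuvette, titrated with CT-DNA at 10–200 µM base pairs. Excitation was set at each compound's own wavelength (276–319 nm). Constants came from Stern–Volmer plots of F0/F against CT-DNA concentration, with the slope taken as Ksv.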

[23] = test system: Calf thymus DNA; assay: Binding affinity to calf thymus DNA assessed as quenching constant by fluorescence spectroscopy; format: nucleic-acid assay; conditions: Bos taurus; summary of the method: as §5
[24] = test system: Calf thymus DNA; assay: Binding affinity to calf thymus DNA assessed as negative dichroic signal at phosphate/drug ratio by circular dichroism spectra; format: nucleic-acid assay; conditions: Bos taurus; summary of the method: as §4
[25] = test system: HT-29; assay: Cell cycle arrest in human HT-29 cells assessed as accumulation at S phase after 24 hrs using PI staining by flow cytometry; format: functional, cell-based; summary of the method: as §3
[26] = test system: Calf thymus DNA; assay: Binding affinity to calf thymus DNA assessed as positive dichroic signal at phosphate/drug ratio by circular dichroism spectra; format: nucleic-acid assay; conditions: Bos taurus; summary of the method: as §4
[27] = test system: Calf thymus DNA; assay: Binding affinity to calf thymus DNA assessed as positive dichroic signal at phosphate/drug ratio of 4.8 by circular dichroism spectra; format: nucleic-acid assay; conditions: Bos taurus; summary of the method: as §4

| SMILES | ΔTm [1] [°C] | ΔTm [5] [°C] | ΔTm [8] [°C] | ΔTm [9] [°C] | Activity [12] | ΔTm [14] [°C] | ΔTm [16] [°C] | GI50 [17] [nM] | ΔTm [18] [°C] | ΔTm [19] [°C] | Activity [21] | other results |
| --- | --- | --- | --- | --- | --- | --- | --- | --- | --- | --- | --- | --- |
| CN(C)CCNC(=O)c1cc2c3cc(Cl)ccc3[nH]c2c2ncccc12 | 7.3 | 18.9 | 1.5 | 14.7 | Active | 24.9 | 6.1 | 3200 | 7.4 | 11.7 | – | Activity [2]: Active; GI50 ([3]; read-out: GI50): 1100 nM; GI50 ([3]; read-out: pGI50 (converted)): 1100 nM; GI50 ([4]; read-out: GI50): 1470 nM; GI50 ([4]; read-out: pGI50 (converted)): 1480 nM; Activity [6]: Active; GI50 ([7]; read-out: GI50): 1340 nM; GI50 ([7]; read-out: pGI50 (converted)): 1350 nM; Activity [10]: Active; Activity [11]: Active; GI50 ([13]; read-out: GI50): 2330 nM; GI50 ([13]; read-out: pGI50 (converted)): 2340 nM; Activity [15]: 37% |
| CN(C)CCNC(=O)c1cc2c3cccc(Cl)c3[nH]c2c2ncccc12 | 5.1 | 13.6 | 1.1 | 6.2 | Active | 8.8 | 2.8 | 14000 | 1.5 | 7.9 | Active | Activity [20]: Active |
| CN(C)CCCNC(=O)c1cc2c3ccccc3[nH]c2c2sccc12 | 4.4 | 16.4 | 0 | 11.9 | Active | 20.9 | 5.9 | 10800 | 1.5 | 5.8 | – | KSV [22]: 2.65 ×10⁴ /M |
| CN(C)CCNC(=O)c1cc2c3cc(Cl)ccc3[nH]c2c2ccncc12 | 11.2 | 24.7 | 5.3 | 18.9 | Active | 29.6 | 11.6 | 1080 | 7.9 | 15.1 | – | KSV [23]: 6.72 ×10³ /M; Activity [24]: Active; Activity [25]: Active; Activity [26]: Active |
| CN(C)CCCNC(=O)c1cc2c3cccc(Cl)c3[nH]c2c2ncccc12 | 10.4 | 23.6 | 2.6 | 17.6 | Active | 29.8 | 9.7 | 4490 | 5 | 13.8 | Active | Activity [27]: Active |
